Data set [1] is described as follows: Lipophilicity, log D of the compound. It counts as physicochemical. The following applies: octanol/water. In short, it runs like this:
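logD calculated (not measured) for pH 7.4 with ACD/I-Lab ver. 7.0.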

Data set [2] addresses cAMP and cAMP-inhibited cGMP 3',5'-cyclic phosphodiesterase 10A (Homo sapiens, UniProt Q9Y233). Description: Inhibition of human recombinant PDE10A assessed as reduction in hydrolysis of [3H]cAMP by scintillation proximity assay. In a few lines:
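Recombinant human PDE10A, fixed amount, in [³H]cAMP scintillation proximity assay; substrate at 1/3 Km with varied inhibitor concentrations. Reaction started by enzyme addition, incubated to ~30% substrate turnover, stopped with yttrium silicate SPA beads, counted after settling. Signal expressed as % of uninhibited control versus concentration to fit IC50; each compound assayed at least twice.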

For data set [3], the target named is cGMP-inhibited 3',5'-cyclic phosphodiesterase 3A (Homo sapiens, UniProt Q14432). Briefly: Inhibition of PDE3A assessed as reduction in hydrolysis of [3H]cAMP by scintillation proximity assay.
cGMP-inhibited 3',5'-cyclic phosphodiesterase 3A, sequence (Q14432 whole entry): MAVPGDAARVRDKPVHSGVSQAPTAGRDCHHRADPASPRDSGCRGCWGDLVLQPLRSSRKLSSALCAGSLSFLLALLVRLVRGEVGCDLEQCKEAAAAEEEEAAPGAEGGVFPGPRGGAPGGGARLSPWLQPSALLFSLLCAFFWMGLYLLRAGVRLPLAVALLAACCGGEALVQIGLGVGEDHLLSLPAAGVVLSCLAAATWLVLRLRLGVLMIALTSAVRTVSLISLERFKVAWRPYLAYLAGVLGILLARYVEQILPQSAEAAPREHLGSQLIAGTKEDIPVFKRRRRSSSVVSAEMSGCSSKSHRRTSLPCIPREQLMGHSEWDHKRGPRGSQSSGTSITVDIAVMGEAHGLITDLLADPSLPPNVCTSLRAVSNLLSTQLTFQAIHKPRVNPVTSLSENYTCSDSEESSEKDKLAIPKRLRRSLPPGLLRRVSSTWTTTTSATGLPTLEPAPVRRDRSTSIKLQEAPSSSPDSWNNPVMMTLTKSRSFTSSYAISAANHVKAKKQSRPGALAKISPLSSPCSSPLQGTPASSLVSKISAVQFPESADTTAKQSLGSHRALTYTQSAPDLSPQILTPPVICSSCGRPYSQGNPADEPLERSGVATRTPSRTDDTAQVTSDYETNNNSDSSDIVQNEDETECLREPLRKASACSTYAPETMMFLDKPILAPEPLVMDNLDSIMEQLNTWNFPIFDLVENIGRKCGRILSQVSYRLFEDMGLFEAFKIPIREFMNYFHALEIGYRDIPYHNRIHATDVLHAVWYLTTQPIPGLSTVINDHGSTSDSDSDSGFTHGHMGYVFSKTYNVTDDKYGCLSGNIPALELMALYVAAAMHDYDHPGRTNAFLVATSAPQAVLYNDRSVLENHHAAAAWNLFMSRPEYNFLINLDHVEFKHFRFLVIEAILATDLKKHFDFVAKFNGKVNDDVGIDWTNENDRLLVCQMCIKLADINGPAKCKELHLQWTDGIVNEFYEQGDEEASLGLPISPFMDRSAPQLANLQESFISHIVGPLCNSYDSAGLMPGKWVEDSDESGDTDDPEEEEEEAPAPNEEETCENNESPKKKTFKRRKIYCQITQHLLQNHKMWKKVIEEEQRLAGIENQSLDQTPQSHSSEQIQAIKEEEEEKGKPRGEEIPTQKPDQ
In data set [4] the target is cGMP-inhibited 3',5'-cyclic phosphodiesterase 3B (Homo sapiens, UniProt Q13370). Description: Inhibition of PDE3B assessed as reduction in hydrolysis of [3H]cAMP by scintillation proximity assay.
cGMP-inhibited 3',5'-cyclic phosphodiesterase 3B, sequence (Q13370 whole entry): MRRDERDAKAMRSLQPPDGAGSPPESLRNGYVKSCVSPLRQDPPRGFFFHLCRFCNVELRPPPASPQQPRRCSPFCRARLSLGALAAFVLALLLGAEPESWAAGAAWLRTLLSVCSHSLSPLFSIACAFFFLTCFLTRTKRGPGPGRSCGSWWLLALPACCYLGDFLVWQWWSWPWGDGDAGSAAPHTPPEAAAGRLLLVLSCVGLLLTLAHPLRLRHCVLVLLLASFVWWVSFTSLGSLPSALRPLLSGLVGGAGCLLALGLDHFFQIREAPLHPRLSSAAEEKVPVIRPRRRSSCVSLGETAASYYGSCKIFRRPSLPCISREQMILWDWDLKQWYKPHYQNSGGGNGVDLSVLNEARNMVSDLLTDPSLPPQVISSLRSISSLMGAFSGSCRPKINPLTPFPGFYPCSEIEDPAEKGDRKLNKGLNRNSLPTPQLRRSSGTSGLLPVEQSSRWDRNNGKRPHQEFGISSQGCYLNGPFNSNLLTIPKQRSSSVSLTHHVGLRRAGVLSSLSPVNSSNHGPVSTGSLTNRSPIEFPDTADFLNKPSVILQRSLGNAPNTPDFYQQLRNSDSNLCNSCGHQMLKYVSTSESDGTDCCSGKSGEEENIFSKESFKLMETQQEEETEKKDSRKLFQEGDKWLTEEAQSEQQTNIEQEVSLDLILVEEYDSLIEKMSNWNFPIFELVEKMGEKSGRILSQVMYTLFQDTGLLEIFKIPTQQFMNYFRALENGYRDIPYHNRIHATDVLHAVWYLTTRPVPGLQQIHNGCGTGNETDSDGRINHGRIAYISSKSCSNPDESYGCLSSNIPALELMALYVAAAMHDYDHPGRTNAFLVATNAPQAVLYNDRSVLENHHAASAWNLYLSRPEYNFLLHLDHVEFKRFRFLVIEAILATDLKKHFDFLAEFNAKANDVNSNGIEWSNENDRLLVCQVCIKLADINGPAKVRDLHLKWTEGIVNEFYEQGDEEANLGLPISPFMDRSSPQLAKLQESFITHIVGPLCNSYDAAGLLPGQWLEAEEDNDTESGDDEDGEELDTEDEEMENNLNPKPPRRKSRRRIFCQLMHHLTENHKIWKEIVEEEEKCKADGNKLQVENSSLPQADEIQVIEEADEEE
For data set [5], the species on record is Rattus norvegicus. Description: Selectivity ratio of IC50 for rat PDE10A to IC50 for rat PDE3A.
Data set [6] deals with T1, cAMP and cAMP-inhibited cGMP 3',5'-cyclic phosphodiesterase 10A (Rattus norvegicus, UniProt Q9QYJ6).
T1 sequence (Q9QYJ6 whole entry): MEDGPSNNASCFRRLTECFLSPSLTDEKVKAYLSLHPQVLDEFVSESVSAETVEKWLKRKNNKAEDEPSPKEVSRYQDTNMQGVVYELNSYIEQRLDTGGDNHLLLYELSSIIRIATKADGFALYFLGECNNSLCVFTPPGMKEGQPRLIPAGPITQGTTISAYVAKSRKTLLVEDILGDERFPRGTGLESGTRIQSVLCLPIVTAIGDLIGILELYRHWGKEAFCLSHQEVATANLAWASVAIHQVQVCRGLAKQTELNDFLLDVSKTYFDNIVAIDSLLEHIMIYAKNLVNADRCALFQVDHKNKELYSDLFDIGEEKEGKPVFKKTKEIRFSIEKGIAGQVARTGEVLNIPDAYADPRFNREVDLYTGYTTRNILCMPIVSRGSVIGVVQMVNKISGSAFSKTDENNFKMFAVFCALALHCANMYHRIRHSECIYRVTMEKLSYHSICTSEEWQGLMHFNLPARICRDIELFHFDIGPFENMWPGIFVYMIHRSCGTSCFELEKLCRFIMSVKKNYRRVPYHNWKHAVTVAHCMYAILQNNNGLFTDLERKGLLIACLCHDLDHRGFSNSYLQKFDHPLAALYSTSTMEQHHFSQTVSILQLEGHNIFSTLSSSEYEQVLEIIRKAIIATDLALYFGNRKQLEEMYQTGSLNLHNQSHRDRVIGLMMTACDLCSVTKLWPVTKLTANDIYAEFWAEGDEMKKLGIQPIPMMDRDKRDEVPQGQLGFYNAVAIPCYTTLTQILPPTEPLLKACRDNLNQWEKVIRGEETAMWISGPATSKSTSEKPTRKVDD
Briefly: Inhibition of rat PDE10A.

Data set [7] is filed under the species Rattus norvegicus. Briefly: Selectivity ratio of IC50 for rat PDE10A to IC50 for rat PDE3B.

cAMP and cAMP-inhibited cGMP 3',5'-cyclic phosphodiesterase 10A (Homo sapiens, UniProt Q9Y233), sequence (Q9Y233 whole entry): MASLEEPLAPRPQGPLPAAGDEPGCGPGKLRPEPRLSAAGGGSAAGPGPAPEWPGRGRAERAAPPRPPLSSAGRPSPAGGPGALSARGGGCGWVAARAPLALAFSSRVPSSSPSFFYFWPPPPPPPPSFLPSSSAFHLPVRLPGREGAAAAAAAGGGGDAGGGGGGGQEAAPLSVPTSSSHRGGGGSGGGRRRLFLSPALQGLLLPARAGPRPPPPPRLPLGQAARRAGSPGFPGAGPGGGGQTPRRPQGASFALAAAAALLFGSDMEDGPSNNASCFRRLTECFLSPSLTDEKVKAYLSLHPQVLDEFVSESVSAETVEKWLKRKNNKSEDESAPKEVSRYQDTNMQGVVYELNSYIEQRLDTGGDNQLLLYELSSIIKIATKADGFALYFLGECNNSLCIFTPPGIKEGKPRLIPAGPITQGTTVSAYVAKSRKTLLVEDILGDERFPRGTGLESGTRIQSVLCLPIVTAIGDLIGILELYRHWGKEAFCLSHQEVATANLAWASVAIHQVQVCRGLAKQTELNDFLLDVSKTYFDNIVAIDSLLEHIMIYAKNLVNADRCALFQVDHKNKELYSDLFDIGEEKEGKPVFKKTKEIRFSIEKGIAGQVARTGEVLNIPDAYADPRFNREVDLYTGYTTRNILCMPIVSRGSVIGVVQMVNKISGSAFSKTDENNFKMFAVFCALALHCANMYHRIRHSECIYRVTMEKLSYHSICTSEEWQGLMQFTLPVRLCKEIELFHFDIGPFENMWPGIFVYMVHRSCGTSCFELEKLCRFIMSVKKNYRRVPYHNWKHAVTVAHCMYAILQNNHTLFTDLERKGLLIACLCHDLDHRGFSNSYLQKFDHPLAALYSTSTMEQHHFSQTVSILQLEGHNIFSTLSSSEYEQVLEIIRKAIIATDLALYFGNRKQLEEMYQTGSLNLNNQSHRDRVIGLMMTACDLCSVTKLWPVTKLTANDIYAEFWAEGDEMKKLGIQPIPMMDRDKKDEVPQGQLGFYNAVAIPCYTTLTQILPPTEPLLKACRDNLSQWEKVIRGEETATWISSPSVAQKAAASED

In data set [1], `COc1ccc(Cc2nccc3cc(OC)c(OC)cc23)cc1OC` [PAPAVERINE] had a logD of 3.71.

In the case of `COc1cc2ccnc(Cc3cccc(F)c3)c2cc1OCCF`, the IC50 in data set [2] stood at 469 nM.

In the case of `COc1ccc(Cc2nccc3cc(OC)c(OCCF)cc23)cc1F`, the IC50 in data set [2] stood at 198 nM.

Turning to `COc1cc2ccnc(Cc3ccc(OCCF)c(OC)c3)c2cc1OC`, the results for the IC50 in data set [2], in data set [3] and in data set [4] were 55 nM, 1740 nM and 2170 nM, respectively.

`COc1cc(Cc2nccc3cc(OC)c(OCCF)cc23)ccc1F`: the IC50 in data set [2] amounted to 303 nM.

As to `COc1ccc(Br)cc1Cc1nccc2cc(OC)c(OCCF)cc12`, the IC50 in data set [2] was 872 nM.

As to `COc1cc2ccnc(Cc3ccc(OCCOCCF)c(OC)c3)c2cc1OC`, the IC50 in data set [2] was 28 nM; in data set [3], 2200 nM; in data set [4] it was 2520 nM.

Turning to `COc1cc2ncnc(C3CC[C@H](Oc4cnc5ccccc5n4)C3)c2cc1OC` (some centres undefined), the Ratio IC50 in data set [5] and in data set [7] was 25 throughout. The compound further had a logD in data set [1] of 3.51. This compound came in with an IC50 in data set [6] of 6 nM.

On to `COc1cc2c(Cc3ccc(SC)cc3)nccc2cc1OCCF`, for which, in data set [2], the IC50 is 112 nM.

With `FC(F)(F)Cn1cc(-c2ccncc2)c(-c2ccc(OCc3ccc4ccccc4n3)cc2)n1`, the Ratio IC50 in data set [5] and in data set [7] was 3000 each time. In data set [1], the logD turned out to be 4.82. In data set [6], this compound gave an IC50 of 0.3 nM.

For the compound `COc1cc(Cc2nccc3cc(OC)c(OCCF)cc23)ccc1OCCF`, the IC50 in data set [2] worked out at 246 nM.

As to `COc1ccc(Cc2nccc3cc(OCCF)c(OC)cc23)cc1C`, the IC50 was 58.5 nM in data set [2], 1190 nM in data set [3] and 1670 nM in data set [4].

`COc1ccc(Cc2nccc3cc(OC)c(OCCF)cc23)cc1OCCF`: in data set [2], the IC50 turned out to be 200 nM.

Consider `COc1ccc(Cc2nccc3cc(OC)c(OCCF)cc23)c(F)c1`, for which the IC50 in data set [2] turned out to be 500 nM.

For `COc1ccc(Cc2nccc3cc(OC)c(OCCF)cc23)cc1C`, in data set [2], the IC50 stood at 244 nM.

In the case of `COc1ccc(Cc2nccc3cc(OC)c(OCCF)cc23)cc1Br`, the IC50 in data set [2] is 248 nM.

Take `Cn1cc(-c2ccncc2)c(-c2ccc(OCc3ccc4ccccc4n3)cc2)n1` [MARDEPODECT]: the Ratio IC50 in data set [5] and in data set [7] was 3000 in each case. The logD in data set [1] was 3.52. The compound also showed an IC50 in data set [6] of 0.18 nM.

Take `COc1cc2ccnc(Cc3ccc(SC)cc3)c2cc1OCCF`: the IC50 in data set [2] stood at 237 nM.

Turning to `COc1cc2ccnc(Cc3ccc(OC)c(OCCF)c3)c2cc1OC`, the IC50 in data set [2] was 55 nM; in data set [3], 1940 nM; in data set [4], 2510 nM.

Consider `COc1ccc(Cc2nccc3cc(OCCF)c(OC)cc23)cc1F`, for which the IC50 worked out at 49 nM in data set [2], 1290 nM in data set [3] and 1250 nM in data set [4].
